Test results as given in paper PMC5039020 (Journal of Alzheimer's disease : JAD, 2013).
“Also recorded” adds a separate entry of the source. Read-outs that look alike come from different tables or passages of the source.

Assays:
extracellular Aβ42 = assay: Extracellular Aβ42 ELISA capture assay in N2a-AβPP695 cell supernatants; assay type: cell-based; details: for effect on Aftin-5 induced extracellular Aβ42 production: N2a-AβPP695, compound together with 100 μM Aftin-5, 18 h; for effect on extracellular Aβ42 level/production: N2a-AβPP695, compound alone, various concentrations
SH-SY5Y = assay: Cell viability, MTS assay, SH-SY5Y; assay type: cell-based; details: read-out: IC50, cell viability (MTS assay), viability assessed 24 h later
HT22 = assay: Cell viability, MTS assay, HT22; assay type: cell-based; details: read-out: IC50, cell viability (MTS assay); HT22, viability assessed 24 h later
How it was run: (§1)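 Each line was exposed to increasing concentrations of test compound, and viability was read 24 h later by MTS. 20 μL MTS reagent per 100 μL medium, 3 h at 37°C, 5% CO₂. Absorbance read at 490 and 630 nm. IC50 derived from dose-response curves.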

N2a = assay: Cell viability, MTS assay, N2a; assay type: cell-based; details: read-out: IC50, cell viability (MTS assay), viability assessed 24 h later
How it was run: as §1

N2a-AβPP695 = assay: Cell viability, MTS assay, N2a-AβPP695; assay type: cell-based; details: for IC50: read-out: IC50, cell viability (MTS assay), N2a-AβPP695, viability assessed 24 h later
[1] = test system: KinomeScan panel of 402/442 kinases; details: 402 kinases; cited from earlier work
extracellular Aβ40 = assay: Extracellular Aβ40 ELISA capture assay in N2a-AβPP695 cell supernatants; assay type: cell-based; details: for IC50: read-out: IC50 Aβ40, N2a-AβPP695, GSI added 1 h before 100 μM Aftin-5, 18 h; for effect on extracellular Aβ40 in Aftin-5 treated cells: N2a-AβPP695, compound together with 100 μM Aftin-5, 18 h; for effect on extracellular Aβ40 level/production: N2a-AβPP695, compound alone, various concentrations
extracellular Aβ38 = assay: Extracellular Aβ38 ELISA capture assay in N2a-AβPP695 cell supernatants; assay type: cell-based; details: for IC50: read-out: IC50 Aβ38, N2a-AβPP695, GSI added 1 h before 100 μM Aftin-5, 18 h; for effect on extracellular Aβ38 level: N2a-AβPP695, compound alone, various concentrations
[2] = test system: intracellular Aβ38, Aβ40, and Aβ42; assay: Intracellular amyloids ELISA capture assay in N2a-AβPP695 cells; assay type: cell-based
How it was run: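 2 × 10⁶ N2a-AβPP695 cells per T25 flask in 0.5% FBS medium overnight, then treated for 18 h. Cells washed, scraped into PBS with protease inhibitors, pelleted, lysed in 1% Nonidet P-40, sonicated, and spun at 14,000 rpm for 15 min at 4°C. Lysate supernatant assayed by 6E10-capture sandwich ELISA with biotinylated Aβ38, Aβ40 or Aβ42 antibodies. Values expressed as fold over untreated cells.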

[3] = test system: KinomeScan panel of 402/442 kinases; assay: KinomeScan panel; assay type: binding; details: 10 μM
N2a-AβPP695 cells [4] = assay: Autophagy assessment, counting of LC3 foci by immunofluorescence; assay type: cell-based
How it was run: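 Cells grown on glass coverslips, fixed in 4% paraformaldehyde, permeabilised with 50 μM digitonin, and stained with a monoclonal anti-LC3 antibody. Images taken with a 40× NA 0.85 objective. LC3 foci counted automatically by image analysis.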

N2a-AβPP695 cells [5] = assay: Mitochondrial parameters in cultured cells; assay type: cell-based
[6] = test system: mitochondria isolated from N2a-AβPP695 cells; assay: Electron microscopy, ultrastructure of isolated mitochondria; details: 100 μM Aftin-5; 50 μM Calcium; 50 μM Calcium + CsA
N2a-AβPP695 cells [7] = assay: Electron microscopy, ultrastructure of mitochondria within cells; assay type: cell-based
Animal toxicity = assay type: in vivo; details: per os doses up to 150 mg/kg daily for 20 days; data not shown
[8] = N2a-AβPP695, dose-response, 18 h

Cn1cnc(N)c2ncnc1-2 [3-methyladenine]
effect on Aftin-5 induced extracellular Aβ42 production (extracellular Aβ42): did not interfere

CN(C)c1ncnc2nc[nH]c12 [Aftin N6DA, N6-dimethylaminopurine]
effect on extracellular Aβ42 level/production (extracellular Aβ42; 18 h): inactive

CCC(CO)Nc1nc(N(C)Cc2ccccc2)c2ncn(C(C)C)c2n1 (centres unmarked) [Aftin-4, N^6-methyl-roscovitine]
IC50 (SH-SY5Y): 106 µM | IC50 (HT22): 74 µM | IC50 (N2a): 100 µM | IC50 (N2a-AβPP695): 90 µM | effect on extracellular Aβ42 level/production (extracellular Aβ42; 18 h): bell-shaped | interaction with kinases (KinomeScan) [1]: no significant interaction

CC[C@H](CO)Nc1nc(N(C)c2ccccc2)c2ncn(C(C)C)c2n1 [Aftin-5]
IC50 (SH-SY5Y): 180 µM | IC50 (HT22): 194 µM | IC50 (N2a): 178 µM | IC50 (N2a-AβPP695): 150 µM | cytotoxic effects on cells (N2a-AβPP695; up to 100 μM, or longest exposure 6 days, data not shown): did not show any cytotoxic effects; also recorded: little cell toxicity | time after addition at which Aβ42 production reached a plateau (extracellular Aβ42; N2a-AβPP695, 100 μM Aftin-5): about 12 h | effect on extracellular Aβ42 level/production (extracellular Aβ42; 18 h): linear up to the highest dose tested | increase of Aβ42 production (up to) (extracellular Aβ42; [8]): > 900% | maximum increase of Aβ40 level (extracellular Aβ40; [8]): 40% | decrease of Aβ38 level (extracellular Aβ38; [8]): > 70% | effect on levels of intracellular Aβ38, Aβ40, and Aβ42 ([2]; N2a-AβPP695, 100 μM Aftin-5, 18 h): did not modify | interaction with kinases (KinomeScan) [3]: no interaction with any of the kinases | effect on rapamycin-induced autophagy (N2a-AβPP695 cells [4]): Neither Aftin-5 nor its inactive analog compound (2) impaired rapamycin-induced autophagy | mitochondrial parameters at the cellular level, control vs treated cells (N2a-AβPP695 cells [5]): essentially undistinguishable | global respiration functions (N2a-AβPP695 cells [5]; 24 h): slight inhibition | ultrastructure of isolated mitochondria (swelling, cristae remodeling) [6]: did not induce any swelling or cristae remodeling | ultrastructure of mitochondria within cells, 6 h (N2a-AβPP695 cells [7]; 100 μM, 6 h): little detectable effects | ultrastructure of mitochondria within cells, 24 h (N2a-AβPP695 cells [7]; 100 μM, 24 h, reversible upon washing): partial mitochondrial swelling without disruption of cristae | animal toxicity (Animal toxicity): little

C[C@H](c1ccc(F)cc1CCCC(=O)O)N(c1cc(F)ccc1F)S(=O)(=O)c1ccc(Cl)cc1 [BMS 299897]
IC50 (extracellular Aβ40): 56 nM | IC50 (extracellular Aβ38): 88 nM

C[C@H](NC(=O)Cc1cc(F)cc(F)c1)C(=O)NC(C(=O)OC(C)(C)C)c1ccccc1 (some centres unmarked) [DAPT]
effect on Aftin-5 induced extracellular Aβ42 production (extracellular Aβ42): down-regulated | effect on extracellular Aβ40 in Aftin-5 treated cells (extracellular Aβ40): down-regulated | IC50 (extracellular Aβ40): 62 nM | effect on extracellular Aβ38 / Aftin-5 induced Aβ38 down-regulation (extracellular Aβ38; N2a-AβPP695, compound together with 100 μM Aftin-5, 18 h): down-regulated | IC50 (extracellular Aβ38): 112 nM | effect on levels of intracellular amyloids ([2]; N2a-AβPP695, 1 μM compound in presence of 100 μM Aftin-5, 18 h): but not that of intracellular amyloids

[Ca+2] [calcium]
ultrastructure of isolated mitochondria (swelling, cristae remodeling) [6]: strong swelling

C[C@H](CS)C(=O)N1CCC[C@H]1C(=O)O [captopril]
effect on extracellular Aβ42 level/production (extracellular Aβ42; 18 h): no effects | effect on extracellular Aβ40 level/production (extracellular Aβ40; 18 h): no effects | effect on extracellular Aβ38 level (extracellular Aβ38; 18 h): no effects

CN(Cc1ccccc1)c1nc(N)nc2[nH]cnc12 [compound (2)]
effect on extracellular Aβ42 level/production (extracellular Aβ42; 18 h): inactive | effect on rapamycin-induced autophagy (N2a-AβPP695 cells [4]): Neither Aftin-5 nor its inactive analog compound (2) impaired rapamycin-induced autophagy

COc1cccc2c1C(=O)c1c(O)c3c(c(O)c1C2=O)C[C@@](O)(C(=O)CO)C[C@@H]3O[C@H]1C[C@H](N)[C@H](O)[C@H](C)O1 [doxorubicin]
ultrastructure of mitochondria within cells, positive control (N2a-AβPP695 cells [7]; 5 μM doxorubicin): altered the structure of cristae and induced cell death

CC(C)C[C@H](NP(=O)(O)O[C@@H]1O[C@@H](C)[C@H](O)[C@@H](O)[C@H]1O)C(=O)N[C@@H](Cc1c[nH]c2ccccc12)C(=O)O [phosphoramidon]
effect on extracellular Aβ42 level/production (extracellular Aβ42; 18 h): no effects | effect on extracellular Aβ40 level/production (extracellular Aβ40; 18 h): no effects | effect on extracellular Aβ38 level (extracellular Aβ38; 18 h): no effects

C[C@H](N[C@@H](CCc1ccccc1)C(=O)O)C(=O)N1Cc2ccccc2C[C@H]1C(=O)O [quinaprilat]
effect on extracellular Aβ42 level/production (extracellular Aβ42; 18 h): no effects | effect on extracellular Aβ40 level/production (extracellular Aβ40; 18 h): no effects | effect on extracellular Aβ38 level (extracellular Aβ38; 18 h): no effects

CO[C@H]1C[C@@H]2CC[C@@H](C)[C@@](O)(O2)C(=O)C(=O)N2CCCC[C@H]2C(=O)O[C@H]([C@H](C)C[C@@H]2CC[C@@H](O)[C@H](OC)C2)CC(=O)[C@H](C)/C=C(\C)[C@@H](O)[C@@H](OC)C(=O)[C@H](C)C[C@H](C)/C=C/C=C/C=C/1C [rapamycin]
effect on Aftin-5 induced extracellular Aβ42 production (extracellular Aβ42): did not prevent | autophagy, LC3 foci, compound alone (N2a-AβPP695 cells [4]): accumulation of LC3 foci

CC[C@H](CO)Nc1nc(NCc2ccccc2)c2ncn(C(C)C)c2n1 [roscovitine, (R)-Roscovitine]
effect on extracellular Aβ42 level/production (extracellular Aβ42; 18 h): little effect

O=C(O)CNC(=O)C(CS)Cc1ccccc1 (centres unmarked) [thiorphan]
effect on extracellular Aβ42 level/production (extracellular Aβ42; 18 h): no effects | effect on extracellular Aβ40 level/production (extracellular Aβ40; 18 h): no effects | effect on extracellular Aβ38 level (extracellular Aβ38; 18 h): no effects

β-secretase inhibitor IV
effect on Aftin-5 induced extracellular Aβ42 production (extracellular Aβ42): inhibited production | effect on extracellular Aβ40 in Aftin-5 treated cells (extracellular Aβ40): inhibited production
